From ChEMBL document CHEMBL4513216, “Probing the Open Global Health Chemical Diversity Library for Multistage-Active Starting Points for Next-Generation Antimalarials” (ACS Infect Dis, 2020)

Test: Toxicity liver stage against HepG2, at 10uM
Assay type: cell-based
Parameters: test concentration 10 uM, cell line HepG2-A16-CD81EGFP
Settings: human, HepG2-A16-CD81EGFP cells; read-out: INHIBITION
Procedure, shortened: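 Uninfected HepG2-A16-CD81EGFP cells, 3 × 10^3 per well, 1536-well, plated on prespotted compound at 10 μM final, parasite-free screening media added to match infected plates; puromycin 10 μM positive, DMSO 0.5% negative; run in parallel with 48 h PbLuc assay at 37 °C, 5% CO2; viability by CellTiter-Glo luminescence, normalized to controls.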

| Structure (SMILES) | cytotoxicity at 10 µM [%] |
| --- | --- |
| CCc1ccc(CN(CCN(C)C)Cc2ccc(C)s2)nc1 | -43 |
| Cn1c2c(c(=O)n1C)CN(C(=O)c1ccco1)CCC2 | 10.5 |
| Cc1ncsc1CN1C[C@@H]2COC[C@]2(CNC(=O)c2ccco2)C1 | -73.8 |
| COCC(=O)N1CCn2c(Cn3cncn3)cnc2C1C (stereo not given) | 0.53 |
| COc1ccccc1-c1nc(C(=O)N(C)C)n2ccncc12 | 12.6 |
| CC(C)CNC(=O)N1C[C@H]2CC[C@@]3(N=C(c4ccccc4)NC3=O)[C@H]2C1 | -5.82 |
| Cc1ccc(CN(Cc2[nH]cnc2C)C2CC(C)(C)NC(C)(C)C2)o1 | -3.3 |
| CCn1ccnc1CN1CCCN(C(=O)c2ccnn2C)CC1 | -5.39 |
| CS(=O)(=O)NCc1ncn2c1CN(C(=O)CC1CCCC1)CCC2 | 4.79 |
| COc1ncccc1CN1CC[C@@]2(O)CCN(C(=O)C3CCC3)C[C@H]2C1 | 9.31 |
| Nc1cc(N2CCCC(Cc3ccc(F)cc3F)(C(=O)O)C2)ncn1 (stereo not given) | 10.6 |
| CN1C[C@H](O)C[C@H]1c1nc(-c2ccc3c(c2)OCO3)no1 | 6.88 |
| CCOc1ccc(NC(=O)N(CCC#N)Cc2ccccn2)cc1F | -6 |
| O=C(COCC1CCCO1)N(Cc1cccnc1)c1ccc(F)cc1 (stereo not given) | -2.04 |
| CCC(C)NC(=O)CS(=O)(=O)Cc1nc(-c2cccs2)no1 (stereo not given) | 2.04 |
| O=C1CCSCC(C(=O)N2CCCCC2)N1 (stereo not given) | -3.55 |
| CC(C)C(=O)N1CCN(Cc2cnn(C)c2)CC2(CC(=O)N(C)C2)C1 (stereo not given) | 3.42 |
| O=C1CC[C@@H]2[C@@H](CCN2Cc2ccncc2)N1c1ccccc1 | -1.88 |
| CCOc1ccccc1N1CCN(c2nnc(C)o2)CC1 | -10.9 |
| O=C(c1cnn[nH]1)N1CCCC1c1nc2cc(F)ccc2[nH]1 (stereo not given) | 2.68 |
| N#CCCN(Cc1ccco1)C(=O)Cc1ccc(-n2cnnn2)cc1 | 3.23 |
| OCCN1CCC2(CCc3cc(-c4ccoc4)ccc32)CC1 | -0.582 |
| CC(C)CC(=O)N1CC(=O)N(Cc2ccco2)CC(O)C1 (stereo not given) | -8.23 |
| CC(C)CNC(=O)c1cc(C2CC2)nc2onc(C3CCNCC3)c12 | 10.8 |
| CC(C)Cc1cc(NC(=O)c2ccc[nH]2)n(C)n1 | -6.56 |
| Cc1cnn(CC2CCCN2C(=O)c2sccc2-n2cnnn2)c1 (stereo not given) | -15 |
| CN(C)CCOCc1nnc2n1CCN(CC1CC1)CC2 | -4.87 |
| CNS(=O)(=O)CC(=O)NC(C)Cc1ccccc1Br (stereo not given) | 13.7 |

| Structure (SMILES) | cytotoxicity at 10 µM [%] |
| --- | --- |
| CCc1cc(NCCC(F)(F)F)nc(N2CCOCC2)n1 | -4.65 |
| O=C(N1CCCC(n2cncn2)C1)C1(c2ccc(Cl)cc2)CCC1 (stereo not given) | -2.11 |
| CCOCc1cnc2n1CCN(Cc1nc(C)cs1)C2C (stereo not given) | 10.2 |
| O=C(Cc1c(F)cccc1Cl)Nc1cc(N2CCOCC2)ncn1 | 3.36 |
| CS(=O)(=O)N1CCN(c2ccnc(N3CCCCC3)n2)CC1 | -0.359 |
| CN(C)c1ccc(CN2CCN(c3ccc(C#N)cc3)C(=O)C2)cn1 | -28.2 |
| CCOc1cc(C)nc(N2CCN(C(=O)c3cnc[nH]3)CC2)n1 | -11.8 |
| CC(CCNC(=O)NCCNc1cnccn1)c1ccccc1 (stereo not given) | -4.08 |
| CNc1ncc(CN(C)C(=O)[C@@]23CNC[C@@H]2CN(C2CCCC2)C3)cn1 | 0.153 |
| Cc1ccc(N2CCc3sc(C(=O)NCCN4CCCC4)cc32)nn1 | -2.19 |
| OC[C@H]1CN(Cc2c(Cl)cccc2Cl)C[C@H]1CN1CCCCC1 | -140 |
| CCc1nc(CN2CCN(C(=O)c3cc(C)nn3C)CC2)cs1 | 3.83 |
| CN(C)C(=O)c1cnc2n1CCN(Cc1cccc(C#N)c1)C2 | -77.3 |
| CCC1=N[C@@]2(CC[C@@H]3CN(Cc4ccccc4F)C[C@@H]32)C(=O)N1CC | -12.4 |
| CCn1c(Cn2cccn2)nnc1C1CCN(Cc2ccc(C)o2)CC1 | -1.14 |
| CCOc1ncccc1C(=O)N(C)C1CCN(c2ccccn2)CC1 | -18.7 |
| Cn1cccc1C(O)CNC(=O)COc1ccccc1F (stereo not given) | -2.54 |
| CC(=O)c1cc(C(=O)N2CCN(C)Cc3ccccc32)n(C)c1 | 7.85 |
| CCn1nc2c(cc1=O)CN(c1ncnc3sccc13)CC2 | 47.5 |
| CC(C#N)CSc1ccccc1NCC(=O)NC1CCCCC1 (stereo not given) | 9.37 |
| CCN(CC)C(CNC(=O)c1ccc(S(=O)(=O)NC)cc1)c1ccco1 (stereo not given) | -13.5 |
| CCc1nnc(Nc2cc(C)nc(C3CCN(c4cnccn4)C3)n2)s1 (stereo not given) | 4.24 |
| COc1ccccc1CC(=O)N1CCN(Cc2ccco2)C[C@@H]1C | 2.08 |
| CS(=O)(=O)NCCn1ccc(-c2cccs2)n1 | 1.43 |
| COc1ccc(CN(Cc2cccnc2)CC2CCCO2)c(OC)c1 (stereo not given) | 1.13 |
| COCCCN1CCCN(C(C)C(=O)Nc2cccc(I)c2)CC1 (stereo not given) | -8.34 |
| Cc1ncsc1CCN(C)Cc1ccc(Br)o1 | -43 |
